Many of the other results were omitted from the sample, so hits are more common in it than they were.
Lmaj promast: Leishmania major promastigote growth inhibition, primary screen; Leishmania major promastigotes, resazurin fluorescence viability; inhibition, % at 10 µM; hit rate 9% among 200,000; AID 1063, 2008; in the data active = inhibition above about 50%;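 also: promastigotes grown with compound for 44 hours at 28 °C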
T cruzi repl: inhibitors of intracellular T. cruzi growth, primary screen, luminescence, NIH3T3 host cells; T. cruzi beta-gal in NIH3T3, 90 h; inhibition, % (no concentration beside the values); hit rate 1.4% among 300,000;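 active = mean inhibition across valid replicates above about 55%, limit read from the data; inconclusive = mean below that limit but half or more replicates reach it; inactive = mean below it, under half of replicates reach it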;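 also: signal also drops with host cell toxicity which is not excluded here; higher percent means less beta-gal luminescence so fewer parasites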
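Read-out: Parasite load inhibition, % | Test system: Mouse NIH/3T3 fibroblasts infected with β-gal-expressing T. cruzi Tulahuen C4 | Amount: 5,000 cells/well | Medium: DMEM, 2% fetal bovine serum | Signal: GalScreen β-gal luminescence, detergent lysis, 60 min | Timing: 3 h attach, ≥90 h co-culture | Also added: Tulahuen C4 trypomastigotes, 5000/well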
DTT redox prof: compounds producing H2O2 with reducing agent – biochemical, NIH compound library profiling, artefact control for MLSCN library redox annotation, primary screen | DTT-dependent redox cycling H2O2, phenol red/HRP absorbance; 100% = 100 µM peroxide control, 0% = buffer | activation, % at 10 µM | hit rate 0.03% among 200,000 | AID 878, 2007;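 active = activation of at least 50% relative to the plate's high and low controls in the primary single-dose screen; inactive = activation below 50%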;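 also: compound incubated with DTT at 0.8 mM final as the reducing agent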
MPTP block: mitochondrial permeability transition pore inhibitors, primary screen, biochemical, isolated mouse mitochondria, absorbance; Ca2+ swelling absorbance, 30 min; AID 602449, 2012; hit rate 1.4% among 360,000; inhibition, % at 10 µM;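 active = inhibition of 50% or more, scaled per plate between neutral and stimulator controls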
Lipid droplet: inhibitors of hepatocyte lipid droplet formation, primary screen, imaging, high-throughput imaging, BODIPY stain. AML12 mouse hepatocytes, oleate lipid droplets. inhibition, % at 6.5 µM. hit rate 0.4% among 240,000. AID 1656, 2009;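 active = lipid droplet intensity inhibited by at least 50%, with more than 500 cells counted; inconclusive = wells with under 300 cells, treated as cytotoxic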
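Material – mouse AML12 hepatocyte cell line, fixed after treatment · Compound dosing – one dose, 6.5 µM compound · Times – compound with oleate, overnight · Measured by – Image-based BODIPY and DAPI two-channel analysis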
Numbers stand for hits; n = inactive; u = inconclusive; x = no result shown.

SMILES	Lmaj promast	T cruzi repl	DTT redox prof	MPTP block	Lipid droplet
CC1CCN(Cc2c(C(=O)O)nnn2-c2nonc2N)CC1	n	n	n	n	n
COc1ccc(C(C(=O)NC2CCCC2)N(C(=O)c2ccoc2C)c2ccc(C)cc2)cc1 (stereo unspecified)	n	n	n	n	n
CC1CN(C(=S)Nc2ccc(F)cc2F)CC(C)O1 (stereo unspecified)	x	n	x	n	n
CCOc1ccccc1N(CC(=O)NC(C)(C)C)C(=O)Cn1nnc(-c2ccc(C)o2)n1	60.0	n	n	n	n
C=CCN1C(=O)/C(=C\c2ccc(Oc3nc(N4CCOCC4)nc(N4CCOCC4)n3)c(OC)c2)SC1=S	54	n	n	n	n
O=c1oc2ccc3ccccc3c2cc1-c1nnc(-c2ccccc2)o1	n	n	n	n	x
COC(=O)c1sc(S(=O)(=O)N2CCCCC2C)c(C(=O)OC)c1C (stereo unspecified)	x	x	x	n	x
COc1ccc(C2CC(c3cccs3)=NN2C(=O)CSc2nc3c(cnn3-c3ccccc3)c(=O)[nH]2)cc1 (stereo unspecified)	85	n	n	n	n
O=C(COC(=O)c1cc(Cl)ccc1O)NCCC1=CCCCC1	x	n	x	n	x
Cc1ccc(C(=O)NCCNc2ccc([N+](=O)[O-])cc2C(F)(F)F)cc1	81	n	n	n	n
O=c1c2ccccc2sc2ccccc12	x	x	x	n	x
O=C(NC(=S)Nc1ccccc1N1CCOCC1)c1ccc(-c2ccccc2F)o1	x	n	x	n	n
CN1/C(=C\C=O)C(C)(C)c2ccccc21	n	n	n	n	n
Cc1nc(NC(=O)c2csc3ccccc23)sc1C	60	n	n	n	x
O=C(COC(=O)c1c2c(nc3ccccc13)CCCC2)c1cccs1	n	n	n	n	x
Clc1cccc(OCCn2cncn2)c1Cl	n	x	n	n	n
CCc1ccccc1NC(=O)Nc1cccn(Cc2ccccc2F)c1=O	n	n	n	n	n
O=C(Nc1ccc(C(F)(F)F)cc1)C1CCN(c2cnccn2)CC1	x	n	x	n	n
CCOc1ccccc1NC(=O)/C=C/c1ccccc1[N+](=O)[O-]	78	n	n	n	n
CN(CC(=O)Nc1ccncc1)S(=O)(=O)c1ccc(Br)cc1	n	n	n	n	n
O=C(O)CC(NC(=O)c1ccccc1NC(=O)c1ccccc1)C(=O)O (stereo unspecified)	n	n	n	n	n
COc1ccccc1N1CCN(CCCOc2ccc(F)cc2)CC1	n	n	n	n	n
CN(C)CCCN(C(=O)c1ccc2c(c1)CCCC2)c1nc2ccc(F)cc2s1	73.5	n	n	n	n
c1ccc(-c2cc(-c3nnc4n3N=C(c3ccc5ccccc5c3)CS4)[nH]n2)cc1	55	59	n	n	n
O=C(c1ccc(Cl)c(S(=O)(=O)N2CCOCC2)c1)N1CCc2ccccc2C1	x	x	x	n	x
CCn1c(=O)c([N+](=O)[O-])c(NCCc2ccccc2)c2ccccc21	100	n	n	n	n
COc1ccc(CCNC(=S)NC2CCN(Cc3ccccc3)CC2)cc1	74	n	n	n	n
COc1ccc(C(=O)c2ccc(Cl)c([N+](=O)[O-])c2)cc1	80	n	n	n	n
CCn1c(=O)c(C(=O)CN(C)CC(=O)Nc2cccc(F)c2)c(N)n(Cc2ccccc2)c1=O	x	x	x	n	x
